Assay [1] has as its system HeLa. The experiment in a line: Cytotoxicity against human HeLa cells after 72 hrs by MTT assay. The format is functional, cell-based. The essentials: (§1)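 Cells allowed to attach as monolayers, then exposed to compounds at various concentrations in culture medium for 72 h; controls got deionized water (compound stock solvent). MTT added ([…]) for 3 h, supernatant removed, cells dissolved in DMSO, absorbance at 570 nm. CC50 = concentration reducing MTT signal 50% versus untreated controls.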
(Formazan colour is commonly taken as a measure of viable cells.)

Assay [2] is described as follows: Cytotoxicity against human Bel7404 cells after 72 hrs by MTT assay. The format is functional, cell-based. The conditions noted are these: BEL-7404, 72 h. The procedure, abridged: as §1
Assay [3] has as its system CNE. In words: Cytotoxicity against human CNE cells after 72 hrs by MTT assay. The format is functional, cell-based. The procedure, abridged: as §1
Assay [4] concerns KB. The experiment in a line: Cytotoxicity against human KB cells after 72 hrs by MTT assay. The format is functional, cell-based. The essentials: as §1
Assay [5] concerns A549. The experiment in a line: Cytotoxicity against human A549 cells after 72 hrs by MTT assay. The conditions noted are these: A549, 72 h. The format is functional, cell-based. The procedure, abridged: as §1
Assay [6] deals with PC-3. The experiment in a line: Cytotoxicity against human PC3 cells after 72 hrs by MTT assay. The conditions noted are these: PC-3, 72 h. The format is functional, cell-based. The essentials:
as §1

Assay [7] can be described thus: Inhibition of alpha glucosidase. The essentials:
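α-Glucosidase (25 µL at 0.2 U/mL) with p-nitrophenyl-α-D-glucopyranoside (25 µL of 23.2 mM), sample at various concentrations, in 67 mM phosphate buffer pH 6.8. Reaction stopped with 1 M Na2CO3; p-nitrophenol release read at 405 nm. Blanks lacked enzyme; negative control had buffer instead of sample; acarbose as positive control. Percent inhibition from corrected ODs; IC50 calculated from this.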

Our source for the IC50 values is ChEMBL document CHEMBL1158697, “Synthesis and biological evaluation of a natural ester sintenin and its synthetic analogues” (J Nat Prod, 2005).

SMILES strings stand for the structures.

One may read the IC50 as the concentration at which inhibition is half-maximal. A higher IC50 goes with weaker potency.

For the molecule `COc1ccc(CCCOC(=O)CCc2ccc(O)cc2)cc1`, the IC50 is greater than 100 µg/mL in assay [1]; 108 µM in assay [2]; 287 µM in assay [3]; 820 µM in assay [4]; 186 µM in assay [5]; 283 µM in assay [6].

Take `O=C(/C=C/c1ccc(O)c(O)c1)OC/C=C/c1ccccc1`: the IC50 came to 171 µM in assay [1]; 91 µM in assay [2]; 214 µM in assay [3]; 97 µM in assay [7]; 54 µM in assay [4]; 71 µM in assay [5]. In assay [6], half-maximal inhibition (IC50) was put at 123 µM.

As to `COc1ccc(CCCOC(=O)CCc2cc(OC)c(OC)c(OC)c2)cc1OC`, the IC50 in assay [1] was greater than 100 µg/mL; in assay [2] it was greater than 100 µg/mL; in assay [3], greater than 100 µg/mL; in assay [4], 124 µM; in assay [5], greater than 100 µg/mL; in assay [6] it was 104 µM.

`C[C@H]1O[C@H](O[C@H]2[C@H](O)[C@@H](O)[C@@H](O[C@H]3[C@H](O)[C@@H](O)C(O)O[C@@H]3CO)O[C@@H]2CO)[C@H](O)[C@@H](O)[C@@H]1N[C@H]1C=C(CO)[C@@H](O)[C@H](O)[C@H]1O` (stereo partly drawn) [ACARBOSE] displayed an IC50 in assay [7] of 680 µM.

Regarding `O=C(/C=C/c1ccc(O)cc1)OC/C=C/c1ccccc1`, the IC50 in assay [1] was 160 µM; in assay [2], greater than 100 µg/mL; in assay [3], 162 µM; in assay [7], 65 µM; in assay [4], greater than 100 µg/mL; in assay [5], 120 µM. The molecule also showed an IC50 in assay [6] of 143 µM.

For `O=C(CCc1ccc(O)c(O)c1)OCCCc1ccccc1`, the IC50 in assay [1] was 171 µM; in assay [2] it was greater than 100 µg/mL; in assay [3], 235 µM; in assay [7] it was 73 µM; in assay [4], 125 µM; in assay [5], 138 µM. The molecule further gave an IC50 in assay [6] of 189 µM.

For `COc1cc(/C=C/COC(=O)/C=C/c2cc(OC)c(OC)c(OC)c2)cc(OC)c1OC`, the half-inhibitory concentration (IC50) is 43 µM in assay [1]; greater than 100 µg/mL in assay [2]; 50 µM in assay [3]; 110 µM in assay [7]; 206 µM in assay [4]; 180 µM in assay [5]. Further, the concentration for half-maximal inhibition (IC50) in assay [6] was 189 µM.

For the molecule `COc1ccc(/C=C/COC(=O)/C=C/c2ccc(OC)c(OC)c2)cc1OC`, the IC50 in assay [1] was 86.7 µM; in assay [2] it was 136 µM; in assay [3], greater than 100 µg/mL; in assay [4] it was 133 µM; in assay [5] it was 181 µM; in assay [6] it was 92 µM.

Turning to `COc1ccc(/C=C/COC(=O)/C=C/c2ccc(O)cc2)cc1`, the IC50 in assay [1] was determined as 95 µM; in assay [2], 193 µM; in assay [3], 40 µM; in assay [4], 143 µM; in assay [5] it was 72 µM; in assay [6] it was 88 µM.

`COCOc1ccc(/C=C/C(=O)OC/C=C/c2ccccc2)cc1OCOC`: the IC50 in assay [1] was greater than 1000 µM; in assay [2], greater than 100 µg/mL; in assay [3], greater than 100 µg/mL; in assay [4], 202 µM; in assay [5] it was greater than 100 µg/mL; in assay [6], greater than 1000 µM.

In the case of `COc1ccc(/C=C/COC(=O)/C=C/c2cc(OC)c(OC)c(OC)c2)cc1OC`, the IC50 in assay [1] is 64 µM; in assay [2] it was 212 µM; in assay [3] it was greater than 100 µg/mL; in assay [4], greater than 100 µg/mL; in assay [5], 172 µM; in assay [6] it was 80 µM.

Turning to `COCOc1ccc(/C=C/C(=O)OC/C=C/c2ccc(OC)cc2)cc1`, the IC50 is 46 µM in assay [1]; greater than 100 µg/mL in assay [2]; greater than 100 µg/mL in assay [3]; greater than 100 µg/mL in assay [4]; greater than 100 µg/mL in assay [5]; 226 µM in assay [6].

Turning to `COc1ccc(/C=C/COC(=O)/C=C/c2ccc([N+](=O)[O-])cc2)cc1OC`, the IC50 in assay [1] is greater than 100 µg/mL; in assay [2] it was greater than 100 µg/mL; in assay [3] it was greater than 100 µg/mL; in assay [4] it was 165 µM; in assay [5], greater than 100 µg/mL; in assay [6], 212 µM.

In the case of `COc1ccc(/C=C/C(=O)OC/C=C/c2ccc(OC)c(OC)c2)cc1`, the IC50 is 167 µM in assay [1]; greater than 100 µg/mL in assay [2]; greater than 100 µg/mL in assay [3]; greater than 100 µg/mL in assay [4]; greater than 100 µg/mL in assay [5]; 181 µM in assay [6].
